# Experiments:
# A 172 = assay: Inhibition of nitric oxide formation in human A172 cells; type: functional, cell-based
# Outline: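 Human A172 cells were stimulated with cytokines to induce NO formation, with compound present. Nitrite/NO produced was read with Griess reagent and IC50 determined.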
# [1] = molecular target: Nitric oxide synthase, inducible (Homo sapiens, UniProt P35228); assay: Inhibition of tetracycline-induced iNOS expressed in SF9 cells
# Outline: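 SF9 cells transfected with iNOS in a tetracycline-inducible system, expression induced by tetracycline. NOS activity was measured as conversion of radiolabeled arginine to radiolabeled citrulline. IC50 was averaged over at least two separate experiments unless noted otherwise.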
# [2] = Clearance in rat at 2 mg/kg, iv; type: ADME, organism-based; parameters: dose 2 mg/kg, route intravenous; conditions: in vivo
# Outline: (§1)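 Rat, intravenous dose of 2 mg/kg. Readouts were half-life, clearance, steady-state volume of distribution and AUC to infinity.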
# [3] = Bioavailability in rat at 10 mg/kg, po; type: ADME, organism-based; conditions: in vivo
# Outline: (§2)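 Rat, oral dose of 10 mg/kg. Readouts were Cmax, terminal half-life, AUC to infinity and oral bioavailability (%F).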
# [4] = AUC (infinity) in rat at 10 mg/kg, po; type: ADME, organism-based; parameters: time infinity, dose 10 mg/kg, route oral; conditions: plasma; outline: as §2
# [5] = Cmax in rat at 10 mg/kg, po; type: ADME, organism-based; parameters: dose 10 mg/kg, route oral; conditions: in vivo; outline: as §2
# [6] = Metabolic stability in rat liver microsomes after 3 hrs; type: ADME, Microsome; conditions: read-out: Stability
# Outline: (§3)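 Compound incubated with rat, dog or human liver microsomes for 3 h. Stability was reported as percent parent remaining.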
# [7] = Metabolic stability in human liver microsomes after 3 hrs; type: ADME, Microsome; conditions: read-out: Stability; outline: as §3
# [8] = Metabolic stability in dog liver microsomes after 3 hrs; type: ADME, Canis lupus familiaris, Microsome; conditions: read-out: Stability; outline: as §3
# [9] = Half life in rat at 10 mg/kg, po; type: ADME, organism-based; parameters: dose 10 mg/kg, route oral; conditions: in vivo; outline: as §2
# [10] = Half life in rat at 2 mg/kg, iv; type: ADME, organism-based; parameters: dose 2 mg/kg, route intravenous; conditions: in vivo; outline: as §1
# Rattus norvegicus = assay: AUC (infinity) in rat at 2 mg/kg, iv; type: ADME, organism-based, Plasma; parameters: time infinity, dose 2 mg/kg, route intravenous; conditions: in vivo; outline: as §1
# [11] = Volume of distribution at steady state in rat at 2 mg/kg, iv; type: ADME, organism-based; parameters: dose 2 mg/kg, route intravenous; conditions: in vivo, read-out: Vss; outline: as §1
# Chain of Nitric oxide synthase, inducible (P35228 whole entry): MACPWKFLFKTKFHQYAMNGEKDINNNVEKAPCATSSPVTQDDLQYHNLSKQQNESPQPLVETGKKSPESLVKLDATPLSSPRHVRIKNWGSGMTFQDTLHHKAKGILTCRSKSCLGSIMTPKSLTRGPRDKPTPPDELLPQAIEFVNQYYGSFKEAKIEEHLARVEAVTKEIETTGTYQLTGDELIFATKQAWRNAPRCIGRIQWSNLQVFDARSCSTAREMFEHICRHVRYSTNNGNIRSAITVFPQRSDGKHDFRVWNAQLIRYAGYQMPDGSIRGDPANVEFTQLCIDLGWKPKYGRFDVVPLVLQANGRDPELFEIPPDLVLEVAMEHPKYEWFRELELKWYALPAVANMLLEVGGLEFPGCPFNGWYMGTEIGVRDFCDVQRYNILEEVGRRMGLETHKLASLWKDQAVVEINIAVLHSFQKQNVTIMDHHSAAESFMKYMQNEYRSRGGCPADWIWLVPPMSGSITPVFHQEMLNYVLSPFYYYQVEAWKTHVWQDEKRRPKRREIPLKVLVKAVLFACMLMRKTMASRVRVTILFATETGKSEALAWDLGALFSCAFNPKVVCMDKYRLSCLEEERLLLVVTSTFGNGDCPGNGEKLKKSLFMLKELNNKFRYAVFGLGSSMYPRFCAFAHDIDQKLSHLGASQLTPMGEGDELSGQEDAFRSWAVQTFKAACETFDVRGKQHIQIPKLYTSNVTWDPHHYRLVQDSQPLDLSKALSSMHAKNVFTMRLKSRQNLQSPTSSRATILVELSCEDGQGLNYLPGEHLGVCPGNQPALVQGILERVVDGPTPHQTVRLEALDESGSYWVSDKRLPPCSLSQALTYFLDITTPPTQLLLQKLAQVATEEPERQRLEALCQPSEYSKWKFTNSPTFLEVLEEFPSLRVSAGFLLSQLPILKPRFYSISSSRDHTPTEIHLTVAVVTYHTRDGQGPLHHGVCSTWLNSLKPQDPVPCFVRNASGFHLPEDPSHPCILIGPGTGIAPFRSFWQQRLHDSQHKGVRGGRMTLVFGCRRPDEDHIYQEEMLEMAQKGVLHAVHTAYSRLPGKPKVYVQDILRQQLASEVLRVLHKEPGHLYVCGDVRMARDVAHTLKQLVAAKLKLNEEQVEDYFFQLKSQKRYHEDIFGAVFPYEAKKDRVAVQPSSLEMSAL
compound,measurement,setting,value
c1cn(-c2ccc(OCCNCc3ccc4c(c3)OCO4)cc2)cn1,IC50,A 172,240 nM
CCOC(=O)CN(CCOc1ccc(-n2ccnc2)cc1)Cc1ccc2c(c1)OCO2,IC50,A 172,1200 nM
O=C(CN(CCOc1ccc(-n2ccnc2)cc1)Cc1ccc2c(c1)OCO2)NCc1ccc2c(c1)OCO2,IC50,A 172,640 nM
c1cn(-c2ccc(OC3CCCN(Cc4ccc5c(c4)OCO5)C3)cc2)cn1 (stereo unspecified),IC50,[1],250 nM
same,IC50,A 172,57 nM
c1cn(-c2ccc(OCC3CCCN(Cc4ccc5c(c4)OCO5)C3)cc2)cn1 (stereo unspecified),IC50,A 172,> 10000 nM
c1cn(-c2ccc(OC3CCN(Cc4ccc5c(c4)OCO5)C3)cc2)cn1 (stereo unspecified),IC50,A 172,4200 nM
c1cn(-c2ccc(O[C@@H]3CCCN(Cc4ccc5c(c4)OCO5)C3)cc2)cn1,IC50,A 172,1700 nM
c1cn(-c2ccc(O[C@H]3CCN(Cc4ccc5c(c4)OCO5)C3)cc2)cn1,IC50,A 172,1600 nM
c1cn(-c2ccc(O[C@H]3CCCN(Cc4ccc5c(c4)OCO5)C3)cc2)cn1,IC50,[1],72 nM
same,IC50,A 172,9 nM
same,clearance,[2],128 mL/min/kg
same,bioavailability,[3],100%
same,AUC(0-inf),[4],2600 ng·h/mL
same,Cmax,[5],800 ng/mL
same,remaining at 3 h,[6],47%
same,remaining at 3 h,[7],31%
same,remaining at 3 h,[8],89%
same,half-life,[9],2.9 h
same,half-life,[10],2.2 h
same,AUC,Rattus norvegicus,280 ng·h/mL
same,Vd,[11],21 L/kg
O=C(O)CN(CCOc1ccc(-n2ccnc2)cc1)Cc1ccc2c(c1)OCO2,IC50,A 172,> 10000 nM
CC1CCCCN1CCCNC(=O)CN(CCOc1ccc(-n2ccnc2)cc1)Cc1ccc2c(c1)OCO2 (stereo unspecified),IC50,A 172,1600 nM
c1cn(-c2ccc(OC3CCCN(Cc4ccc5c(c4)OCO5)C3)nn2)cn1 (stereo unspecified),IC50,[1],590 nM
same,IC50,A 172,52 nM
O=C(CN(CCOc1ccc(-n2ccnc2)cc1)Cc1ccc2c(c1)OCO2)NCc1ccc(C(F)(F)F)cc1,IC50,A 172,1800 nM
c1cn(-c2ccc(NC3CCCN(Cc4ccc5c(c4)OCO5)C3)cc2)cn1 (stereo unspecified),IC50,[1],120 nM
same,IC50,A 172,10 nM
c1cn(-c2ccc(OC[C@H]3CCCN3Cc3ccc4c(c3)OCO4)cc2)cn1,IC50,[1],1200 nM
same,IC50,A 172,250 nM
c1cn(-c2ccc(OCC3CCCCN3Cc3ccc4c(c3)OCO4)cc2)cn1 (stereo unspecified),IC50,[1],2200 nM
same,IC50,A 172,100 nM
c1cn(-c2ccc(OCCN(Cc3ccc4c(c3)OCO4)Cc3ccc4c(c3)OCO4)cc2)cn1,IC50,A 172,1500 nM
c1cn(-c2ccc(OC3CCCCN(Cc4ccc5c(c4)OCO5)C3)cc2)cn1 (stereo unspecified),IC50,A 172,78 nM
c1cn(-c2ccc(O[C@@H]3CCN(Cc4ccc5c(c4)OCO5)C3)cc2)cn1,IC50,A 172,> 10000 nM
